ChEMBL document CHEMBL3797125, “Discovery of GluN2A-Selective NMDA Receptor Positive Allosteric Modulators (PAMs): Tuning Deactivation Kinetics via Structure-Based Design” (J Med Chem, 2016)
pEC50: −log10 of the molar value.

Legend:
Glutamate receptor 2 [1] = target: T1, Glutamate receptor 2 (Homo sapiens, UniProt P42262); assay: Positive allosteric modulation of human GluA2 AMPAR flip isomer expressed in Dox-inducible cells measured every 5 mins by BD calcium indicator dye based-fluorescence analysis in presence of glutamate; assay type: cell-based
T1 sequence (P42262 whole entry): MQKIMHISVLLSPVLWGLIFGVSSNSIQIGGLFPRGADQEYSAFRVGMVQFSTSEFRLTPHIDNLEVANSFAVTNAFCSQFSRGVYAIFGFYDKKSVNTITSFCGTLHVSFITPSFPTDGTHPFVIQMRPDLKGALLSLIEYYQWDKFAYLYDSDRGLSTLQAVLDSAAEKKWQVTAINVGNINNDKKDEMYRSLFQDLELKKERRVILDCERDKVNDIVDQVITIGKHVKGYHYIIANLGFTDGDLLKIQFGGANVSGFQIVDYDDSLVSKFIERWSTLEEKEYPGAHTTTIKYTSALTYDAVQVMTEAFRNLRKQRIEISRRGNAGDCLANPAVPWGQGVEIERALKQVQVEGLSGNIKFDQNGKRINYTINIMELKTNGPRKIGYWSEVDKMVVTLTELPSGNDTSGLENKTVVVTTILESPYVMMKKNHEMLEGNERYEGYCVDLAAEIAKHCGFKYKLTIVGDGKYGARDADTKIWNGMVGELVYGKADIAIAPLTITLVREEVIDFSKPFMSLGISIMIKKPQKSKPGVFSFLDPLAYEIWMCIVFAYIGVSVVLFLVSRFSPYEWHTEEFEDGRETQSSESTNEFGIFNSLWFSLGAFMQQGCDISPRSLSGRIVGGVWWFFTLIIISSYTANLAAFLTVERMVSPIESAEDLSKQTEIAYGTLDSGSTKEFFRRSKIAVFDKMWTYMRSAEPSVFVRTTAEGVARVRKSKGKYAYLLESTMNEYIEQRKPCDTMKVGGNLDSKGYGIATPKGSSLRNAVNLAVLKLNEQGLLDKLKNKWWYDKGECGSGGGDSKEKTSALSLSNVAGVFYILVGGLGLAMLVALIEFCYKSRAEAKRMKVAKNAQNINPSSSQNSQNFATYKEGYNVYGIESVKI

Glutamate receptor 2 [2] = target: T1, Glutamate receptor 2; assay: Positive allosteric modulation of human GluA2 AMPAR flip isomer expressed in Dox-inducible cells at 125 uM measured every 5 mins by BD calcium indicator dye based-fluorescence analysis in presence of glutamate; assay type: cell-based
Glutamate receptor 2 [3] = target: T1, Glutamate receptor 2; assay: Positive allosteric modulation of human GluA2 AMPAR flop isomer expressed in Dox-inducible cells at 125 uM measured every 5 mins by BD calcium indicator dye based-fluorescence analysis in presence of glutamate; assay type: cell-based
[4] = target: T2, Glutamate NMDA receptor; GRIN1/GRIN2A (Homo sapiens, UniProt Q05586+Q12879); assay: Positive allosteric modulation of GluN1/GluN2A NMDAR (unknown origin) expressed in Dox-inducible cells at 125 uM measured every 5 mins by BD calcium indicator dye based-fluorescence analysis in presence of glutamate/glycine; assay type: cell-based
How it was run: (§1)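 GluN2A-containing NMDAR cell line, harvested, seeded, doxycycline 2 µg/mL overnight with 500 µM ketamine for protection, then washed and loaded with calcium dye for 50 min. Compound added at 2x concentration in 2x EC30 Glu (EC30 set daily from Glu dose-response); saturating Gly throughout; fluorescence recorded over 5 min.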

human MDR1 (P-gp) = assay: Efflux ratio of permeability from basolateral to apical over apical to basolateral side in MDCK cells expressing human MDR1; assay type: ADME, cell-based, Canis lupus familiaris; details: dog
[5] = target: T2, Glutamate NMDA receptor; GRIN1/GRIN2A; assay: Positive allosteric modulation of GluN1/GluN2A NMDAR (unknown origin) expressed in Dox-inducible cells measured every 5 mins by BD calcium indicator dye based-fluorescence analysis in presence of glutamate/glycine; assay type: cell-based; how it was run: as §1
Glutamate receptor 2 [6] = target: T1, Glutamate receptor 2; assay: Positive allosteric modulation of human GluA2 AMPAR flop isomer expressed in Dox-inducible cells measured every 5 mins by BD calcium indicator dye based-fluorescence analysis in presence of glutamate; assay type: cell-based

Compound	pEC50 (Glutamate receptor 2 [1])	%max (Glutamate receptor 2 [2]) [%]	%max (Glutamate receptor 2 [3]) [%]	%max [4] [%]	efflux ratio (human MDR1 (P-gp))	pEC50 [5]	pEC50 (Glutamate receptor 2 [6])
CCNC(=O)c1c(C)sc2nc(CN(C)c3ccc(F)cc3)cc(=O)n12		2	2	159	8.6	6.36	
CCNC(=O)c1c(C)sc2nc(Cn3nc(C(F)(F)F)cc3OCC(C)C)cc(=O)n12		3	10	60	3.7	4.24	
CCNC(=O)c1c(C)sc2nc(Cc3cccc(C(F)(F)F)c3)cc(=O)n12		18	21	113	20	5.72	4.18
CCNC(=O)c1c(C)sc2nc(Cn3ccc(C(F)(F)F)n3)cc(=O)n12		2	1	99	21.5	4.77	
CCNC(=O)c1c(C)sc2nc(Cc3cc(C#N)ccc3Cl)cc(=O)n12		1	0	94	22	4.89	
Cc1sc2nc(Cc3cccc(C#N)c3F)cc(=O)n2c1C1CC1CO (racemic)	4.49	38	23	160	3.6	6.05	5.96
CCN(Cc1cc(=O)n2c(C3CCC3)c(C)sc2n1)c1ccc(F)cc1	4.44	38	20	122		5.59	5.07
CCN(Cc1cc(=O)n2c(C(C)C)c(C)sc2n1)c1ccc(F)cc1	4.46	15	1	129	1.3	6.16	
CCNC(=O)c1c(C)sc2nc(Cn3nc(C(F)(F)F)cc3C3CC3)cc(=O)n12		54	60	147	2.2	6.27	5.19
Cc1sc2nc(Cc3cccc(C(F)(F)F)c3F)cc(=O)n2c1C1CC1CO (racemic)	5.77	57	27	117	0.51	6.34	6.44
CCNC(=O)c1c(C)sc2nc(Cc3cccc(C(F)(F)F)c3F)cc(=O)n12	4.55	9	20	94	1.8	5.92	4.53
CCNC(=O)c1c(C)sc2nc(Cn3nc(C(F)(F)F)cc3OCC)cc(=O)n12		32	43	144	57	6.38	5.04
CCNC(=O)c1c(C)sc2nc(Cc3cc(C#N)ccc3C3CC3)cc(=O)n12		2	2	102	44	4.76	
CCN(Cc1cc(=O)n2c(CO)c(C)sc2n1)c1ccc(F)cc1	4.18	39	83	153	1.1	6.19	5.72
CCNC(=O)c1c(C)sc2nc(C(C)c3cccc(C(F)(F)F)c3F)cc(=O)n12 (racemic)		4	8	75	2.2	5.51	
CCNC(=O)c1c(C)sc2nc(CN(CC)c3ccc(F)cn3)cc(=O)n12		6	13	170	22	5.77	
CCNC(=O)c1c(C)sc2nc(CNc3ccc(F)cc3)cc(=O)n12		8	19	123	5.8	5.15	
CCNC(=O)c1c(C)sc2nc(Cc3cccc(C#N)c3)cc(=O)n12	4.48	10	8	71	25	4.21	4.27
CCNC(=O)c1c(C)sc2nc(Cn3nc(C(F)(F)F)cc3C)cc(=O)n12		8	19	128	33	5.31	
CCNC(=O)c1c(C)sc2nc(Cc3cccc(C#N)c3F)cc(=O)n12		3	3	102	3.1	5.04	
CCN(Cc1cc(=O)n2c(N3CCOCC3)c(C)sc2n1)c1ccc(F)cc1	4.12	11	8	69	0.9	5.66	4.22

Compounds with a higher pEC50 [5], results first:

pEC50 (Glutamate receptor 2 [1])	%max (Glutamate receptor 2 [2]) [%]	%max (Glutamate receptor 2 [3]) [%]	%max [4] [%]	efflux ratio (human MDR1 (P-gp))	pEC50 [5]	pEC50 (Glutamate receptor 2 [6])	Compound
4.18	13	60	181	0.9	6.89	4.97	CCN(Cc1cc(=O)n2c(C#N)c(C)sc2n1)c1ccc(F)cc1
4.47	35	31	168	0.8	6.40	5.01	CCN(Cc1cc(=O)n2c(C3CC3)c(C)sc2n1)c1ccc(F)cc1
6.15	91	93	151	5.3	7.53	7.14	Cc1sc2nc(Cn3nc(C(F)(F)F)cc3Cl)cc(=O)n2c1[C@@H]1C[C@H]1C#N
	56	16	148	1.2	6.86	6.01	CCN(Cc1cc(=O)n2c(-c3cncnc3)c(C)sc2n1)c1ccc(F)cc1
4.98	72	75	168	0.9	6.80	6.24	CCN(Cc1cc(=O)n2c(CCO)c(C)sc2n1)c1ccc(F)cc1
4.44	66	41	144	1	7.14	5.60	O=c1cc(Cn2nc(C(F)(F)F)cc2Cl)nc2sc(C(F)(F)F)c([C@@H]3C[C@H]3CO)n12
5.27	7	6	122	0.8	6.42	5.64	Cc1sc2nc(COc3ccc(F)cc3)cc(=O)n2c1[C@@H]1C[C@H]1CO
4.91	65	5	157	1	7.20	5.62	CCN(Cc1cc(=O)n2c(C(C)(C)O)c(C)sc2n1)c1ccc(F)cc1
6.60	95	93	150	1	6.51	6.61	CCN(Cc1cc(=O)n2cc(C)sc2n1)c1ccc(F)cc1
6.82	85	52	147	1.3	7.75	7.32	Cc1sc2nc(Cn3nc(C(F)(F)F)cc3Cl)cc(=O)n2c1[C@@H]1C[C@H]1CO
4.48	37	45	169	1	6.74	5.82	CCN(Cc1cc(=O)n2c(CCCO)c(C)sc2n1)c1ccc(F)cc1
6.06	84	64	184	1.2	7.61	6.69	CCN(Cc1cc(=O)n2c([C@@H]3C[C@H]3CO)c(C)sc2n1)c1ccc(F)cc1
	18	38	185	9.8	6.88		CCN(Cc1cc(=O)n2c(C(=O)NC)c(C)sc2n1)c1ccc(F)cc1
	5	32	171	12.6	6.88	4.31	CCCN(Cc1cc(=O)n2c(C(=O)NCC)c(C)sc2n1)c1ccc(F)cc1
4.47	75	11	144	1.2	6.77	5.35	CCN(Cc1cc(=O)n2c(-c3cccnc3)c(C)sc2n1)c1ccc(F)cc1
4.49	37	30	154	0.6	6.74	5.26	CCN(Cc1cc(=O)n2c(C(C)O)c(C)sc2n1)c1ccc(F)cc1 (racemic)
